Key:
[1] = In vitro glutathione peroxidase activity at 2*10e-7M using hydrogen peroxide, activity given in percentage of ebselen''s activity; type: functional
[2] = In vitro glutathione peroxidase activity at 2*10e-7M using tert-butyl hydroperoxide, activity given in percentage of ebselen''s activity; type: functional
Rattus norvegicus [3] = assay: Tested for acute anti-inflammatory activity of the antirat serum-induced edema in rats at dose of 30 mg/kg at time interval- 0.5 hr; type: functional
Outline: (§1)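 Fasted Wistar rats (200–240 g), six per group, receive drug orally in 2% gelatin. One hour later, 0.1 mL rabbit antirat serum is injected subplantar into the hind paw. Paw volume is measured by water plethysmometry at injection and at 0.5, 1, 2, 3 and 4 h. Results are percent inhibition of swelling versus vehicle-treated rats.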

Rattus norvegicus [4] = assay: Tested for acute anti-inflammatory activity of the antirat serum-induced edema in rats at dose of 30 mg/kg at time interval- 1 hr; type: functional; outline: as §1
Rattus norvegicus [5] = assay: Tested for acute anti-inflammatory activity of the antirat serum-induced edema in rats at dose of 30 mg/kg at time interval- 2 hr; type: functional; outline: as §1
Rattus norvegicus [6] = assay: Tested for acute anti-inflammatory activity of carrageenan-induced foot edema in rats at dose of 100 mg/kg at time interval- 0.5 hr; type: functional
Outline: (§2)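 Fasted Wistar rats (200–240 g), six per group, receive drug orally in 2% gelatin. One hour later, 0.1 mL 2% carrageenan in […] is injected subplantar into the hind paw. Paw volume is measured by water plethysmometry at injection and at 0.5, 1, 2, 3 and 4 h. Results are percent inhibition of swelling versus vehicle-treated rats.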

Rattus norvegicus [7] = assay: Tested for acute anti-inflammatory activity of carrageenan-induced foot edema in rats at dose of 100 mg/kg at time interval- 1 hr; type: functional; outline: as §2
Rattus norvegicus [8] = assay: Tested for acute anti-inflammatory activity of carrageenan-induced foot edema in rats at dose of 100 mg/kg at time interval- 3h; type: functional; outline: as §2
Rattus norvegicus [9] = assay: Tested for acute anti-inflammatory activity of carrageenan-induced foot edema in rats at dose of 100 mg/kg at time interval- 4 hr; type: functional; outline: as §2
Rattus norvegicus [10] = assay: Tested for acute anti-inflammatory activity of carrageenan-induced foot edema in rats at dose of 30 mg/kg at time interval- 0.5 hr; type: functional; outline: as §2
Rattus norvegicus [11] = assay: Tested for acute anti-inflammatory activity of carrageenan-induced foot edema in rats at dose of 30 mg/kg at time interval- 1 hr; type: functional; outline: as §2
Rattus norvegicus [12] = assay: Tested for acute anti-inflammatory activity of carrageenan-induced foot edema in rats at dose of 30 mg/kg at time interval- 3h; type: functional; outline: as §2
Rattus norvegicus [13] = assay: Tested for acute anti-inflammatory activity of carrageenan-induced foot edema in rats at dose of 30 mg/kg at time interval- 4 hr; type: functional; outline: as §2
Rattus norvegicus [14] = assay: Tested for acute anti-inflammatory activity of the antirat serum-induced edema in rats at dose of 30 mg/kg at time interval- 3h; type: functional; outline: as §1
Rattus norvegicus [15] = assay: Tested for acute anti-inflammatory activity of the antirat serum-induced edema in rats at dose of 30 mg/kg at time interval- 4 hr; type: functional; outline: as §1
Rattus norvegicus [16] = assay: Tested for acute anti-inflammatory activity of the antirat serum-induced edema in rats at dose of 3 mg/kg at time interval- 1 hr; type: functional; outline: as §1
Rattus norvegicus [17] = assay: Tested for acute anti-inflammatory activity of the antirat serum-induced edema in rats at dose of 3 mg/kg at time interval- 2 hr; type: functional; outline: as §1
Rattus norvegicus [18] = assay: Tested for acute anti-inflammatory activity of the antirat serum-induced edema in rats at dose of 3 mg/kg at time interval- 3h; type: functional; outline: as §1
Rattus norvegicus [19] = assay: Tested for acute anti-inflammatory activity of the antirat serum-induced edema in rats at dose of 3 mg/kg at time interval- 4 hr; type: functional; outline: as §1
Rattus norvegicus [20] = assay: Tested for acute anti-inflammatory activity of carrageenan-induced foot edema in rats at dose of 3 mg/kg at time interval- 0.5 hr; type: functional; outline: as §2
Rattus norvegicus [21] = assay: Tested for acute anti-inflammatory activity of carrageenan-induced foot edema in rats at dose of 3 mg/kg at time interval- 1 hr; type: functional; outline: as §2
Rattus norvegicus [22] = assay: Tested for acute anti-inflammatory activity of carrageenan-induced foot edema in rats at dose of 3 mg/kg at time interval- 2 hr; type: functional; outline: as §2
Rattus norvegicus [23] = assay: Tested for acute anti-inflammatory activity of carrageenan-induced foot edema in rats at dose of 3 mg/kg at time interval- 3h; type: functional; outline: as §2
Rattus norvegicus [24] = assay: Tested for acute anti-inflammatory activity of carrageenan-induced foot edema in rats at dose of 3 mg/kg at time interval- 4 hr; type: functional; outline: as §2
Rattus norvegicus [25] = assay: Tested for acute anti-inflammatory activity of the antirat serum-induced edema in rats at dose of 100 mg/kg at time interval- 0.5 hr; type: functional; outline: as §1
Rattus norvegicus [26] = assay: Tested for acute anti-inflammatory activity of the antirat serum-induced edema in rats at dose of 100 mg/kg at time interval- 1 hr; type: functional; outline: as §1
Rattus norvegicus [27] = assay: Tested for acute anti-inflammatory activity of the antirat serum-induced edema in rats at dose of 100 mg/kg at time interval- 2 hr; type: functional; outline: as §1
Rattus norvegicus [28] = assay: Tested for acute anti-inflammatory activity of the antirat serum-induced edema in rats at dose of 100 mg/kg at time interval- 3h; type: functional; outline: as §1
Rattus norvegicus [29] = assay: Tested for acute anti-inflammatory activity of the antirat serum-induced edema in rats at dose of 100 mg/kg at time interval- 4 hr; type: functional; outline: as §1
Rattus norvegicus [30] = assay: Tested for acute anti-inflammatory activity of carrageenan-induced foot edema in rats at dose of 30 mg/kg at time interval- 2 hr; type: functional; outline: as §2
Rattus norvegicus [31] = assay: Tested for acute anti-inflammatory activity of carrageenan-induced foot edema in rats at dose of 100 mg/kg at time interval- 2 hr; type: functional; outline: as §2
Rattus norvegicus [32] = assay: Tested for acute anti-inflammatory activity of the antirat serum-induced edema in rats at dose of 3 mg/kg at time interval- 0.5 hr; type: functional; outline: as §1
[33] = Inhibition of spontaneous lipid peroxidation at 10e-5 M in rat brain homogenate
[34] = Inhibition of [Fe(2+)]/ascorbate-induced lipid peroxidation at 10e-5 M in rat brain homogenate

O=C(c1ccccc1)c1ccc2[nH]c(=O)[se]c2c1
GSH-Px activity [1]: 0
GSH-Px activity [2]: 0
inhibition in vivo at 30 mg/kg (Rattus norvegicus [3]): -9.8%
inhibition in vivo at 30 mg/kg (Rattus norvegicus [4]): 5.3%
inhibition in vivo at 30 mg/kg (Rattus norvegicus [5]): 25.6%
inhibition in vivo at 100 mg/kg (Rattus norvegicus [6]): -76.2%
inhibition in vivo at 100 mg/kg (Rattus norvegicus [7]): 9.9%
inhibition in vivo at 100 mg/kg (Rattus norvegicus [8]): 58.5%
inhibition in vivo at 100 mg/kg (Rattus norvegicus [9]): 55.5%
inhibition in vivo at 30 mg/kg (Rattus norvegicus [10]): -22.2%
inhibition in vivo at 30 mg/kg (Rattus norvegicus [11]): 14.2%
inhibition in vivo at 30 mg/kg (Rattus norvegicus [12]): 35.6%
inhibition in vivo at 30 mg/kg (Rattus norvegicus [13]): 26.1%
inhibition in vivo at 30 mg/kg (Rattus norvegicus [14]): 19.7%
inhibition in vivo at 30 mg/kg (Rattus norvegicus [15]): 25.2%
inhibition in vivo at 3 mg/kg (Rattus norvegicus [16]): -16.7%
inhibition in vivo at 3 mg/kg (Rattus norvegicus [17]): -10.7%
inhibition in vivo at 3 mg/kg (Rattus norvegicus [18]): -14.1%
inhibition in vivo at 3 mg/kg (Rattus norvegicus [19]): -1.4%
inhibition in vivo at 3 mg/kg (Rattus norvegicus [20]): -42.9%
inhibition in vivo at 3 mg/kg (Rattus norvegicus [21]): -7.8%
inhibition in vivo at 3 mg/kg (Rattus norvegicus [22]): 27.8%
inhibition in vivo at 3 mg/kg (Rattus norvegicus [23]): 27.5%
inhibition in vivo at 3 mg/kg (Rattus norvegicus [24]): 9.6%
inhibition in vivo at 100 mg/kg (Rattus norvegicus [25]): -0.5%
inhibition in vivo at 100 mg/kg (Rattus norvegicus [26]): 6%
inhibition in vivo at 100 mg/kg (Rattus norvegicus [27]): 12.7%
inhibition in vivo at 100 mg/kg (Rattus norvegicus [28]): 18%
inhibition in vivo at 100 mg/kg (Rattus norvegicus [29]): 19.3%
inhibition in vivo at 30 mg/kg (Rattus norvegicus [30]): 31.7%
inhibition in vivo at 100 mg/kg (Rattus norvegicus [31]): 51.6%
inhibition in vivo at 3 mg/kg (Rattus norvegicus [32]): -41.8%
inhibition [33]: 0%
inhibition [34]: -3%

Nc1ccc(C(=O)c2ccccc2)cc1[Se][Se]c1cc(C(=O)c2ccccc2)ccc1N
GSH-Px activity [1]: 261
GSH-Px activity [2]: 300
inhibition in vivo at 30 mg/kg (Rattus norvegicus [3]): -23.4%
inhibition in vivo at 30 mg/kg (Rattus norvegicus [4]): -18.2%
inhibition in vivo at 30 mg/kg (Rattus norvegicus [5]): 0.7%
inhibition in vivo at 100 mg/kg (Rattus norvegicus [6]): -27%
inhibition in vivo at 100 mg/kg (Rattus norvegicus [7]): 40.4%
inhibition in vivo at 100 mg/kg (Rattus norvegicus [8]): 9.2%
inhibition in vivo at 100 mg/kg (Rattus norvegicus [9]): 5%
inhibition in vivo at 30 mg/kg (Rattus norvegicus [10]): -20.6%
inhibition in vivo at 30 mg/kg (Rattus norvegicus [11]): 43.3%
inhibition in vivo at 30 mg/kg (Rattus norvegicus [12]): 13.7%
inhibition in vivo at 30 mg/kg (Rattus norvegicus [13]): 8.5%
inhibition in vivo at 30 mg/kg (Rattus norvegicus [14]): -3.7%
inhibition in vivo at 30 mg/kg (Rattus norvegicus [15]): 5.5%
inhibition in vivo at 3 mg/kg (Rattus norvegicus [16]): -7.9%
inhibition in vivo at 3 mg/kg (Rattus norvegicus [17]): -3.3%
inhibition in vivo at 3 mg/kg (Rattus norvegicus [18]): 0.2%
inhibition in vivo at 3 mg/kg (Rattus norvegicus [19]): 4.8%
inhibition in vivo at 3 mg/kg (Rattus norvegicus [20]): -33.3%
inhibition in vivo at 3 mg/kg (Rattus norvegicus [21]): 39%
inhibition in vivo at 3 mg/kg (Rattus norvegicus [22]): 45%
inhibition in vivo at 3 mg/kg (Rattus norvegicus [23]): 32.9%
inhibition in vivo at 3 mg/kg (Rattus norvegicus [24]): 18.2%
inhibition in vivo at 100 mg/kg (Rattus norvegicus [25]): -37.5%
inhibition in vivo at 100 mg/kg (Rattus norvegicus [26]): 7.2%
inhibition in vivo at 100 mg/kg (Rattus norvegicus [27]): 4.9%
inhibition in vivo at 100 mg/kg (Rattus norvegicus [28]): -3.9%
inhibition in vivo at 100 mg/kg (Rattus norvegicus [29]): 2%
inhibition in vivo at 30 mg/kg (Rattus norvegicus [30]): 18.7%
inhibition in vivo at 100 mg/kg (Rattus norvegicus [31]): 29.2%
inhibition in vivo at 3 mg/kg (Rattus norvegicus [32]): -16.8%
inhibition [33]: 87%
inhibition [34]: 95%
